pPAFAH inh = pPAFAH (human) enzyme inhibition; recombinant pPAFAH, FP-rhodamine probe fluorescence polarization; inhibition, % at 3.39 µM; 330,000 tested, 1.5% active;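 active = inhibition above the mean inhibition across the screen plus 3 SD, cut at about 25% in these data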;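 also: inhibitors block binding of the rhodamine activity-based probe so polarization drops; 0% = enzyme with DMSO and 100% = wells lacking pPAFAH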
Apaf-1 inh = inhibitors of human Apaf-1 apoptosome. O14727. reconstituted apoptosome caspase-3 activity, DEVD-Rh110 fluorescence. inhibition, % at 20 µM. 330,000 tested, 0.71% active. AID 489030; active = inhibition of at least 40% at 20 µM;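 also: plate controls were DMSO wells for no effect and DEVD-CHO caspase inhibitor wells for full effect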
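Material: reconstituted apoptosome with Apaf-1, cytochrome c, caspase-9, procaspase-3, dATP. Technique: Rh110 fluorescence intensity. Buffer or medium: pH 7.5 Hepes buffer with CHAPS, BSA, DTT. Times: 30 min plus 50 min, RT.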
PAFAH1B3 FP inh = PAFAH1B3 (human) inhibition; Q15102; 340,000 tested, 0.28% active; recombinant PAFAH1B3, FP-rhodamine probe, fluorescence polarization; inhibition, % at 3.39 µM;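 active = inhibition above the screen-wide average of all tested compounds plus 3 SD, cut at about 25% in these data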;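 also: 0% = enzyme with DMSO only and 100% = wells lacking PAFAH1B3 protein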
Target sequence (Q15102 whole entry, looked up): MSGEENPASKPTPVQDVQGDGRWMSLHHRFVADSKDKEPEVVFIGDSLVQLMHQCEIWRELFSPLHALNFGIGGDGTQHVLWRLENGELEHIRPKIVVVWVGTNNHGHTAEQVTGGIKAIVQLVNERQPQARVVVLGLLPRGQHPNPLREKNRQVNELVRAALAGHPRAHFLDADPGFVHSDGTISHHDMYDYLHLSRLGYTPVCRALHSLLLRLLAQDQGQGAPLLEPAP
PAFAH1B2 inh = PAFAH1B2 (human) inhibition; P68402; recombinant PAFAH1B2, FP-rhodamine activity probe, fluorescence polarization; inhibition, % at 3.39 µM; 340,000 tested, 1.2% active; AID 492953;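 active = inhibition above the mean of all tested compounds plus 3 SD, cut at about 24% in these data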;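 also: 0% = enzyme with DMSO and 100% = wells lacking PAFAH1B2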
Target sequence (P68402 whole entry, looked up): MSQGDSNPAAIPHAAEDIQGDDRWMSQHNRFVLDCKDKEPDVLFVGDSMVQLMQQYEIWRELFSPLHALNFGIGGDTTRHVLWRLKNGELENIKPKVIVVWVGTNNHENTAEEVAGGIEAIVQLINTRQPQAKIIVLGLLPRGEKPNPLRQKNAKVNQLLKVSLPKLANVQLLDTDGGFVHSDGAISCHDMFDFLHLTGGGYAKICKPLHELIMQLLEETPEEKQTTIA
PAFAH2 FP inh = inhibitors of human PAFAH2. AID 492956. inhibition, % at 3.39 µM. 340,000 tested, 0.99% active. recombinant PAFAH2, FP-rhodamine activity probe, fluorescence polarization;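 active = inhibition above the mean over all tested compounds plus 3 SD, cut at about 30% in these data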;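 also: inhibitors block probe labeling of enzyme so polarization drops; 0% = enzyme with DMSO and 100% = wells lacking PAFAH2 protein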
* = called active by the depositor; x = not tested or not shown. An excerpt weighted towards active compounds, which were near 3.1% of everything screened.

SMILES	pPAFAH inh	Apaf-1 inh	PAFAH1B3 FP inh	PAFAH1B2 inh	PAFAH2 FP inh
Cc1ccc(O)c(NC(=O)CSc2n[nH]c(-c3ccccc3)n2)c1	7.5	8.9	2.9	4.3	5.9
Cc1ccc(S(=O)(=O)N2[C@@H](c3ccc(Cl)cc3)C(C(=O)O)=CC[C@H]2c2ccc(Cl)c(Cl)c2)cc1	10.0	20.6	-1.9	90.3*	7.4
O=C(O)CC/C(=C\c1ccc2c(c1)OCO2)c1nc2ccccc2s1	3.4	4.6	2.8	2.0	6.0
O=S1(=O)CCC(=Nc2ccc(Cl)cc2)c2ccsc21	2.8	-0.1	10.2	1.6	6.4
CC(=O)[C@@H]1[C@@H](C(=O)c2ccccc2)[C@]2(C(=O)Nc3ccccc32)[C@H]2C=Cc3cc(F)ccc3N12	7.0	18.9	0.8	1.5	10.8
CC1CCc2c(sc(NC(=O)c3cccn3C)c2C(N)=O)C1 (configuration not stated)	29.0*	10.4	2.7	-4.7	5.0
O=S(=O)(c1ccc(Br)cc1)N1CCN(Cc2ccco2)CC1	-4.8	4.3	9.6	25.9*	3.4
CCN1CCc2c(sc(NC(=O)c3ccc4ccccc4c3)c2C(N)=O)C1	-3.2	40.3*	6.1	2.0	-0.3
Cc1ccc(S(=O)(=O)N2CC(O)CC2C(=O)OCC(=O)Nc2ccc([N+](=O)[O-])cc2C(F)(F)F)cc1C (configuration not stated)	1.5	2.7	1.3	2.9	-0.3
Cc1ccc(S(=O)(=O)N2CCN(C(=O)c3ccccc3Cc3ccccc3)CC2)c(C)c1	4.3	27.3	-1.5	27.4*	-0.5
CCOC(=O)c1ccc(Nc2nc(N)c3cc(OC)c(OC)cc3n2)cc1	9.3	54.2*	-3.6	8.2	4.0
O=C(CNc1cccc([N+](=O)[O-])c1)N1CCN(S(=O)(=O)c2ccc(Cl)cc2)CC1	x	-4.9	4.5	24.5*	6.3
O=C(COc1ccccc1)Nc1nnc(S(=O)(=O)Nc2ccccc2)s1	26.7*	4.8	1.8	6.8	10.8
NC(=O)COC(=O)CC12CC3CC(CC(Br)(C3)C1)C2	5.6	-4.9	9.5	26.5*	2.5
Cc1ccc(S(=O)(=O)CCC(=O)N(C)C2CCCCC2)cc1	1.5	-4.6	5.2	8.6	-5.4
CC(C)CCN1CC(O)=C(c2nc(-c3ccc(Cl)cc3)cs2)C1=N	-1.6	7.7	1.9	2.3	8.7
COc1ccc(OC)c(-c2nc(C(=O)NC3CCN(Cc4ccccc4)CC3)cc3c2[nH]c2ccccc23)c1	3.1	38.0	1.9	-6.9	-1.2
COc1ccc(NC(=O)CN(C)C(=O)c2cccc(S(=O)(=O)Nc3ccc(OC)cc3)c2)cc1	32.1*	0.7	1.1	-1.3	4.6
Fc1ccccc1NC(=S)N1CCN(Cc2ccccc2)CC1	32.3*	-5.6	4.4	-0.1	1.1
Cc1c(Cl)cccc1N=C(N)N=C(N)N	-4.0	0.3	-4.0	4.0	-1.1
CN(C)c1cccc(C(=O)N2CCCC(CCC(=O)N3CCN(c4ccccn4)CC3)C2)c1 (configuration not stated)	-0.4	6.5	1.1	0.0	-2.1
O=C(Nc1ccc2c(c1)CCCN2C(=O)c1ccco1)c1cc([N+](=O)[O-])ccc1Cl	-0.8	5.5	5.1	-1.0	1.8
CCc1cc2c(nc1CC)CCN(CC/C(C)=N/OC[C@H]1O[C@H](c3ccccc3)C=C[C@@H]1Oc1ccc(OC)cc1)C2	x	43.4*	x	x	x
Cc1ccc(Cc2cnc(N3C(=N)SC(C)C3=O)s2)cc1 (configuration not stated)	25.2*	-13.2	-6.2	75.1*	13.1
OC(CSc1ccccc1)CN1CCN(c2ccc(Cl)cc2)CC1 (configuration not stated)	x	x	1.2	3.9	-1.2
SMILES	pPAFAH inh	Apaf-1 inh	PAFAH1B3 FP inh	PAFAH1B2 inh	PAFAH2 FP inh
COCCOc1ccc(C(F)(F)F)cc1NC(=O)COC(=O)C12CC3CC(CC(O)(C3)C1)C2	2.9	16.0	7.9	10.2	3.1
CC(=O)c1sc(NC(=O)C2(F)C(F)(F)C(F)(F)C(F)(F)C(F)(F)C2(F)F)nc1C	1.4	9.0	4.1	38.9*	27.5
O=C(O)c1[nH]c2ccc(Br)cc2c1CCN1C(=O)c2cccc([N+](=O)[O-])c2C1=O	12.3	2.2	2.3	53.2*	5.2
Nc1nc(SCc2ccccc2)c2ncn(C3CCCCC3)c2n1	x	x	7.9	7.7	-1.4
CCCN1CCN(C(=O)c2oc3c(Cl)cccc3c2C)CC1	3.1	4.4	3.9	-2.9	-4.8
Clc1ccc2c(c1)c1cc(Cl)ccc1n2CN1CCOCC1	27.4*	24.1	5.5	-0.8	-5.2
CCCCC1=CC2=CC(=O)C(C)(OC(=O)c3ccco3)C(=O)C2=CO1 (configuration not stated)	48.5*	-0.7	x	x	x
C#CCOCCOCCOCCNc1nc(N2CCN(C(=O)Cn3cc(CCCN=C(N)N)nn3)CC2)nc(N2CCN(C(=O)Cn3cc(CC(C)O)nn3)CC2)n1 (configuration not stated)	x	x	6.4	8.9	-3.1
COC(=O)CCC(=O)OC1(C)C(=O)C2=CN(CC(C)C)C(c3ccc(OC)cc3)=CC2=C(Br)C1=O (configuration not stated)	16.0	52.0*	x	x	x
COc1ccc(NCC(O)COc2ccc(C(C)(C)C)cc2)cc1 (configuration not stated)	12.3	10.3	7.6	27.0*	0.4
O=C(CSc1ncn[nH]1)NCCc1ccccc1	-3.3	13.9	-0.5	3.3	-6.4
Cc1cc(C)n2nc(C(=O)OCC(=O)NNC(=O)c3ccccc3)nc2n1	-1.9	-1.5	0.1	-2.6	0.4
Cc1ccc(C)c(S(=O)(=O)Nc2cc(SCC(=O)O)c(O)c3ccccc23)c1	12.4	x	51.0*	72.3*	34.1*
COC(=O)CCCC1=CC2=CC(=O)C(C)(OC(=O)c3cccs3)C(=O)C2=CO1 (configuration not stated)	42.9*	11.4	x	x	x
Cc1noc(C)c1CSCC(=O)NCCN1C(=O)S/C(=C\c2ccccc2F)C1=O	4.4	5.1	-0.5	-1.4	1.3
O=C(O)c1[nH]c2ccc(Cl)cc2c1CC(=O)N1CCN(c2ccccc2)CC1	4.9	1.8	5.7	24.5*	7.5
CC1(OC(=O)C2CCCC2)C(=O)C=C2C=C(C3CC3)OC=C2C1=O (configuration not stated)	25.9*	-5.9	x	x	x
COC(=O)COc1cccc(NC(=O)C(c2ccccc2)c2ccccc2)c1	-4.1	1.6	10.0	8.4	8.8
CN(C(=O)C1CCCCC1)C1(C)CCS(=O)(=O)C1 (configuration not stated)	-1.1	1.4	7.0	0.5	1.9
COC/C=C/C1=CC2=CC(=O)C(C)(O)C(=O)C2=CO1 (configuration not stated)	48.1*	6.2	x	x	x
Cc1ccc(C(C)C)c(OCC(=O)NNCC(=O)Nc2cccc(F)c2)c1	7.7	12.7	5.0	25.4*	-3.4
O=C(N/N=C/c1cc([N+](=O)[O-])cc([N+](=O)[O-])c1O)/C(=C\c1cccs1)NC(=O)c1ccccc1	30.8*	14.8	12.1	9.5	14.1
COc1ccc(C(=O)N2CCNC(=O)C2)cc1S(=O)(=O)Nc1ccc(Br)cc1	34.0*	-2.4	1.7	6.4	0.1
Cc1nc(Nc2ccccc2)sc1-c1ccccc1	27.0*	17.2	4.8	6.9	1.7
CCC(CC)C(=O)Nc1cc(C)cc(C)c1	2.9	-6.8	4.6	-1.0	1.3
N#C/C(=C\c1ccc(-c2cccc([N+](=O)[O-])c2)o1)C(=O)Nc1nc(-c2cccs2)cs1	33.0*	7.2	2.9	5.0	-0.8
COC(=O)c1cccc(NS(=O)(=O)c2cccs2)c1C	6.1	x	10.7	5.0	-1.1
COc1ccc(C)cc1N(C(=O)c1ccco1)C(C(=O)NC1CCCC1)c1ccc(N2CCOCC2)cc1 (configuration not stated)	1.3	3.4	1.7	6.6	3.6

Compound activity deposited in PubChem by several laboratories.
